Measured values as given in PubChem BioAssay.
Records with an inconclusive call do not appear.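 The calls were made as follows, unless noted: active = viability at or below 27.92% in each of two runs, the all-compound median minus 4 SD; inconclusive = no clear call, values can overlap the other calls; inactive = the rest.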

Legend:
[1] = OD615 S. cerevisiae growth inhibition, permissive medium, pilot counter-assay, permissive growth control for S. cerevisiae lifespan shortening project (AID 705;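 active = growth inhibition above 25% in both replicates, a cutoff set 3 SD above the mean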); settings: OD615, 24 h, at 10 µM, active compounds read high
How it was run: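 assay system = Saccharomyces cerevisiae strain carrying genetically modified DeaD replicative-lifespan system | technique = absorbance (optical density) at 615 nm | buffer or medium = permissive raffinose/galactose medium | timing = cells pre-grown 4 h, then 24 h compound exposure, 30 °C humidified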

[2] = Restrictive medium S. cerevisiae growth inhibition, OD615, pilot screen of yeast lifespan reduction project, restrictive growth control (AID 706;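 active = growth inhibition above a set limit, 3 SD over mean compound inhibition, in both replicates, cut at about 43% in these data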;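 also: modified DeaD lifespan yeast strain shifted to restrictive glucose medium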); settings: OD615, 48 h, at 10 µM, active compounds read high
How it was run: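 System: modified S. cerevisiae. Buffer or medium: CSMM-D glucose medium. Incubation: 4 h pre-growth plus 48 h compound exposure, 30 °C. Detection: absorbance (optical density) measured at 615 nm.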

[3] = viability gain of MRP-1-high H69AR cells under doxorubicin, pilot screen, MRP-1 activator project, CellTiter-Glo, duplicate (AID 807;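 active = viability increase at or above a cutoff of the median across tested compounds plus 3 SD, cut at about 8.5% in these data, passing the limit was not always enough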;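 also: compound pretreatment 18-22 h then 72 h combined with doxorubicin; 0% = doxorubicin alone and 100% = vehicle without doxorubicin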); settings: H69AR viability with doxorubicin, CellTiter-Glo luminescence; at 10 µM; active compounds read high
[4] = growth suppression of beta-catenin knockout HCT116, pilot screen, human colon tumor cells (AID 823;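 active = cell viability at or below a set limit in both duplicate runs, the limit being the all-compound median minus 4 SD, cut at about 23% in these data, passing the limit was not always enough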;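 also: 0% = wells killed by 20 µM Hyamine and 100% = untreated DMSO cell wells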); settings: CellTiter-Glo, 60 h, at 10 µM, active compounds read low
[5] = growth suppression of PTEN-deleted HCT116, pilot screen, cell-based, HCT116 clonal line, CellTiter-Glo (AID 824); settings: 60 h, at 10 µM, active compounds read low;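 also: 0% = 20 µM Hyamine control and 100% = vehicle cell control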
[6] = inhibitors of the yeast RAM network, pilot screen, dse1pr::URA3 reporter, 5-FOA selection (AID 869;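 active = inhibition over a set limit, the all-compound mean plus 3 SD, in both replicate runs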;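 also: 0% = DMSO wells with no growth and 100% = 10 µM 1-NA-PP1 with full growth; RAM network block rescues cells from 5-FOA so hits raise OD615 growth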); settings: S. cerevisiae dse1pr::URA3 5-FOA growth, OD615, 2 d, at 10 µM, active compounds read high
[7] = RAM signaling pathway blockade in yeast – S. cerevisiae, Pdr1DBD-CYC8 efflux-inhibited sensitized strain, primary screen (AID 1298;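 active = RAM network inhibition above 8.4% in each of two replicates, 3 SD over the compound average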;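 also: 0% = DMSO untreated cells without growth and 100% = 10 µM 1-NA-PP1 full growth; higher means more yeast growth rescued from 5-FOA killing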); settings: S. cerevisiae cbk1-as DSE1-URA3 strain, 5-FOA growth OD615, 2 d; at 50 µM; active compounds read high

CC12CCC(=O)C=C1CCC1C2CCC2(C)C(O)CCC12 (centres undefined)
inactive: growth inhibition [1] 5.38% | growth inhibition [2] 6.93% | viability increase [3] -3.17% | viability [4] 89.5% | viability [5] 94% | inhibition [6] 0.475% | RAM network inhibition [7] 1.32%

CCOc1ccc(-n2c(CC)nc3ccccc3c2=O)cc1
inactive: growth inhibition [1] -2.47% | growth inhibition [2] -8.86% | viability increase [3] -1.18% | viability [4] 88% | viability [5] 89.8% | inhibition [6] 1.81% | RAM network inhibition [7] 3.89%

O=C(CN1CCOCC1)c1ccc2cc[nH]c2c1
inactive: growth inhibition [1] -10.7% | growth inhibition [2] -1.26% | viability increase [3] 0.03% | viability [4] 105% | viability [5] 108% | inhibition [6] 0.035% | RAM network inhibition [7] 1.57%

Nc1ccc(S(=O)(=O)N2CC3CC(C2)c2cccc(=O)n2C3)cc1 (centres undefined)
inactive: growth inhibition [1] 1.94% | growth inhibition [2] 1.35% | viability increase [3] 0.35% | viability [4] 101% | viability [5] 100% | inhibition [6] 0.13% | RAM network inhibition [7] 0.37%

CCOC(=O)c1c(C)n(Cc2ccco2)c2ccc(OC)cc12
inactive: growth inhibition [1] 3.7% | growth inhibition [2] 0.26% | viability increase [3] -4.85% | viability [4] 84.4% | viability [5] 85.8% | inhibition [6] 0.59% | RAM network inhibition [7] 3.6%

CCOC(=O)c1c(C)c(P(=S)(N2CCOCC2)N2CCOCC2)n(C)c1C
inactive: growth inhibition [1] -22.4% | growth inhibition [2] -3.18% | viability increase [3] -3.92% | viability [4] 89.1% | viability [5] 87.1% | inhibition [6] 2.06% | RAM network inhibition [7] 2.36%

CCOC(=O)c1c(C)n(Cc2ccccc2)c2ccc(OCC(O)Cn3nc(C)nc3C)cc12 (centres undefined)
inactive: growth inhibition [1] -0.525% | growth inhibition [2] 19.9% | viability increase [3] -0.16% | viability [4] 82.7% | viability [5] 88.3% | inhibition [6] -0.42% | RAM network inhibition [7] 0.63%

Cn1c(O)c(C=NCCc2c[nH]c3ccccc23)c(=O)n(C)c1=O
inactive: growth inhibition [1] -0.425% | growth inhibition [2] -3.75% | viability increase [3] -2.67% | viability [4] 101% | viability [5] 91.4% | inhibition [6] 1.54% | RAM network inhibition [7] -0.15%

OC12Oc3ccccc3C=C1N1CCC2CC1 (centres undefined)
inactive: growth inhibition [1] 1.47% | growth inhibition [2] -1.35% | viability increase [3] 0.26% | viability [4] 99.1% | viability [5] 96.8% | inhibition [6] 1.48% | RAM network inhibition [7] 0.26%

CC12CN3CC(C)(CN(C1)P3(=O)Oc1ccccc1)C2=O (centres undefined)
inactive: growth inhibition [1] -3.04% | growth inhibition [2] -8.29% | viability increase [3] -0.06% | viability [4] 101% | viability [5] 97.9% | inhibition [6] 2.22% | RAM network inhibition [7] 3.62%

COc1ccc(N2C(=O)CC(N3CC=C(c4ccccc4)CC3)C2=O)cc1 (centres undefined)
inactive: growth inhibition [1] -17.8% | growth inhibition [2] -0.61% | viability increase [3] 1.66% | viability [4] 101% | viability [5] 103% | inhibition [6] 0.145% | RAM network inhibition [7] 4.45%

Cc1ccc(-n2nc(C)c3c2NC(=O)CSC3c2ccc3c(c2)OCO3)cc1 (centres undefined)
inactive: growth inhibition [1] -3.05% | growth inhibition [2] 2.3% | viability increase [3] 0.35% | viability [4] 89.9% | viability [5] 96.3% | inhibition [6] 0.385% | RAM network inhibition [7] 1.16%

CCC(=O)N1CC(=O)Nc2ccc(F)cc2C1c1ccccc1 (centres undefined)
inactive: growth inhibition [1] -9.43% | growth inhibition [2] -11.4% | viability increase [3] -1% | viability [4] 92.2% | viability [5] 90.9% | inhibition [6] 2.25% | RAM network inhibition [7] 3.64%

CC(=O)Nc1ccc(OC(=O)N(C)c2ccccc2)cc1
inactive: growth inhibition [1] 1.69% | growth inhibition [2] -3.19% | viability increase [3] 0.24% | viability [4] 105% | viability [5] 100% | inhibition [6] 3.04% | RAM network inhibition [7] 3.59%

COC(=O)C(O)(c1ccc(N(C)S(=O)(=O)c2ccccc2)cc1)C(F)(F)F (centres undefined)
inactive: growth inhibition [1] -3.52% | growth inhibition [2] 2.86% | viability increase [3] 1.65% | viability [4] 98.8% | viability [5] 108% | inhibition [6] 1.2% | RAM network inhibition [7] 0.9%

COc1ccc2nc(NC(=O)CCc3nc(C4=CCN(C)CC4)no3)sc2c1
inactive: growth inhibition [1] -7.66% | growth inhibition [2] 2.61% | viability increase [3] -2.1% | viability [4] 79.2% | viability [5] 91.7% | inhibition [6] 2.04% | RAM network inhibition [7] 5.11%

O=C(CN1CC(c2ccccc2)CC1=O)NCc1ccc(F)cc1 (centres undefined)
inactive: growth inhibition [1] -10.3% | growth inhibition [2] 12.3% | viability increase [3] 0.06% | viability [4] 103% | viability [5] 103% | inhibition [6] 2.63% | RAM network inhibition [7] -0.21%
